# Compound activity deposited in PubChem by several laboratories.
# Compounds with a hit are over-represented: about 2.2% of the library has one in this group of screens.
# Ba/F3 V617F tox: reduced viability of JAK2V617F-dependent Ba/F3 cells, primary screen, JAK2V617F inhibitor project, cell-based, Ba/F3 EpoR-JAK2V617F, luminescence | actives 1.1% (n = 220,000) | inhibition, % at 5.6 µM | ATP luminescence;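 active = inhibition above the campaign mean plus 3 SD over all tested compounds, cut at about 24% in these data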;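 also: cytokine-independent growth of Ba/F3 cells driven by EpoR plus mutant JAK2; 0% = DMSO-treated cells and 100% = JAK inhibitor I control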
# BaF3 tox: parental Ba/F3 cell viability inhibition, counter-screen for JAK2V617F inhibitor project, murine pro-B, CellTiter-Glo luminescence. CellTiter-Glo ATP luminescence. inhibition, % at 5.6 µM. actives 1.1% (n = 220,000). AID 1486, 2009;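 active = inhibition above a per-campaign cutoff, the mean inhibition of all tested compounds plus 3 SD, cut at about 27% in these data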;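 also: 0% = DMSO wells and 100% = JAK Inhibitor I control wells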
# IEC-6 tox: cytotoxicity in IEC-6 intestinal epithelial cells, primary screen, cytotoxicity control for KLF5 inhibitor project, cell-based, luminescence | IEC-6 cytotoxicity, luminescence viability | inhibition, % at 5 µM | actives 0.78% (n = 290,000) | AID 1825, 2009; in the data active = inhibition above about 22%;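 also: 0% = plate median of test compound wells and 100% = cytotoxic reference compound wells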
# MT stabilize HCS: microtubule stabilizers in HeLa cells, primary screen, imaging, high-content imaging | HeLa tubulin immunostaining HCS, 24 h; share of cells brighter than vehicle mean+2SD | % tubulin-high responders, % at 10 µM | actives 0.83% (n = 200,000) | AID 2205, 2009;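 active = plate Z-score above 3 for both tubulin-high and condensed-nucleus cell shares, with cell loss under 80%, at 10 µM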;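 also: anti alpha tubulin signal scored within the nucleus-defined area of each cell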
# bCat nuc transl: modulators of beta-catenin nuclear translocation, primary screen, imaging, HeLa cells, immunofluorescence, high-content; nuclear translocation activity, % at 5 µM; actives 0.3% (n = 190,000);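 active = nuclear translocation activity above 50% at 5 µM, with a well cell count of 50 or more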;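 also: per-cell ratio of nuclear to cytoplasmic median beta-catenin stain intensity; plate controls were DMSO negative control for no effect and GSK-3 inhibitor IX positive control for full effect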
#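 Test system: human HeLa cells, endogenous beta-catenin. Times: 24 h compound exposure, 37°C. Measured by: beta-catenin immunofluorescence imaging with DAPI.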
# APP transl inh: inhibitors of APP translation via 5'UTR reporter, primary screen, APP 5'UTR luciferase, SH-SY5Y cells; SH-SY5Y APP 5'UTR-luciferase reporter, luminescence; inhibition, % at 2 µM; actives 0.82% (n = 190,000); AID 1285, 2008;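 active = inhibition above a set limit, derived from the sample mean plus 3 SD, cut at about 45% in these data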
# Active calls of the source: *; . = no result shown.
SMILES,Ba/F3 V617F tox,BaF3 tox,IEC-6 tox,MT stabilize HCS,bCat nuc transl,APP transl inh
c1ccc(-c2nnc3n2CCCC3)cc1,1,10,-6,3,1,1
COc1ccccc1CNC(=O)c1ccc2ccccc2n1,.,.,13,.,.,.
Cc1ccc(NC(=S)NNC(=O)CSc2nc3ccccc3c(=O)n2-c2ccc(C)cc2)cc1,2,43*,-1,2,1,-13
O=C(N/N=C/c1ccc([N+](=O)[O-])o1)c1cc(-c2cccc(Br)c2)nc2ccccc12,7,7,-2,7,0,-2
COc1ccc(C(=O)NC(=S)Nc2cccnc2)cc1Cl,.,.,0,.,.,.
Cc1cc(C)cc(Cn2ncc(Cl)c(Cl)c2=O)c1,-2,3,-4,3,-1,58*
CCc1cc(-c2n[nH]c(CCC(=O)O)c2-c2nc3ccccc3n2C)c(O)cc1O,-1,6,0,3,4,-10
O=C(NCC(c1cccs1)N1CCOCC1)c1ccc(Br)o1 (stereo not given),-1,7,0,22*,1,5
CCOc1ccc(C2c3cc(OC)c(OC)cc3CC(=O)N2c2ccc(OC)cc2)cc1 (stereo not given),0,3,0,42*,11,3
COc1ccc(-c2nnc(NC(=O)c3ccc(S(=O)(=O)N4COCC4(C)C)cc3)o2)cc1,21,46*,10,4,-2,33
CCc1ccc(NC(=O)CN(CC(=O)Nc2ccc(CC)cc2)CC(C)O)cc1 (stereo not given),.,.,-2,.,.,.
Cc1cc(C)c(S(=O)(=O)NCC(c2cccnc2)N2CCN(Cc3ccccc3)CC2)c(C)c1 (stereo not given),.,.,2,.,.,.
COc1ccc(C(NC(=O)C(C)C)c2c(O)ccc3ccccc23)cc1 (stereo not given),0,2,-6,13*,0,-3
CC(CCCC(C)(C)O)NC(=O)c1cc(COc2ccc3ncccc3c2)on1 (stereo not given),8,44*,2,4,1,-4
Cc1nn(CC(=O)Nc2ccc(Cl)cn2)c(C)c1[N+](=O)[O-],-1,43*,0,2,.,1
O=C(NNC(=S)NC(=O)c1ccccc1[N+](=O)[O-])c1ccccc1[N+](=O)[O-],4,7,0,2,0,-6
CCOC(=O)C1CCN(C(=O)CCc2c(C)nc3cc(-c4ccccc4)nn3c2C)CC1,-4,4,-4,3,0,23
O=C(NCC(=O)N(c1ccc(F)cc1)C(C(=O)NC1CCCC1)c1cccnc1)c1ccco1 (stereo not given),.,.,5,.,.,.
Fc1ccccc1CSc1nnc(-c2cnccn2)n1Cc1ccco1,-3,3,1,3,-2,-16
COc1cccc(/C=N/NC(=O)c2[nH]c(C)c(C(=O)N/N=C/c3cccc(OC)c3)c2C)c1,-1,2,0,3,-1,2
CCCOc1ccc(CCCN=C(N)N)cc1Cl,25*,46*,10,.,4,.
O=C(CSc1nncc2ccccc12)Nc1cccc(O)c1,.,.,0,.,.,.
COc1ccc(O)c(C(=O)c2cnc3nc4ccccc4n3c2)c1,-1,7,3,28*,76*,-3
CC1(c2ccc(Cl)cc2Cl)OCC(Cn2ccnc2)O1 (stereo not given),0,95*,2,36*,2,-14
Cn1nc(CC(=O)Nc2ccc(N3CCN(C(=O)OC(C)(C)C)CC3)cc2)c2ccccc2c1=O,50*,60*,11,15,1,10
SMILES,Ba/F3 V617F tox,BaF3 tox,IEC-6 tox,MT stabilize HCS,bCat nuc transl,APP transl inh
CCOCc1c(C(=O)NC2=Nc3ccccc3NC(CC)=C2C(=O)OCC)oc2ccccc12,3,5,5,20*,-1,20
Cc1ccccc1NC(=O)CCNS(=O)(=O)c1ccc2c(c1)CCC(=O)N2,.,.,4,.,.,.
O=C(O)c1nn(CC(=O)N(C2CCCCC2)C2CCCCC2)c(=O)c2ccccc12,-1,3,4,2,-1,-5
CN(Cc1cccnc1)C(=O)CCCc1c[nH]c2ccccc12,.,.,-10,.,.,.
CCCCCCCC1CC(CSc2ncn[nH]2)OC1=O (stereo not given),-1,0,5,4,-3,49*
O=C(Nc1ccccc1C(=O)Nc1ccccn1)c1cc(F)c(F)cc1Cl,.,.,1,.,.,.
c1cnc2ccc3ncccc3c2c1,-2,3,-5,.,1,.
CN1/C(=C\C=C2/SC(=S)NC2=O)C(C)(C)c2ccccc21,65*,81*,1,19,15,-2
O=C(NC1=C(Nc2ccc(Cl)cc2)C(=O)c2ccccc2C1=O)c1ccccc1,-2,4,8,2,-1,-7
CCc1ccccc1NC(=O)Cn1nnc(C(=O)NCc2cccs2)c1N,5,12,10,30*,1,4
CCOc1ccc(S(=O)(=O)N2c3ccccc3CC2C)cc1 (stereo not given),77*,76*,67*,17*,163*,94*
CCOC(=O)N1CCN(c2c(NCc3ccc(F)cc3)c(=O)c2=O)CC1,16,31*,8,.,46,.
O=[N+]([O-])c1ccc(N=Nc2c(Cl)cc(O)cc2Cl)cc1,81*,95*,13,.,1,.
O=C1C(Cl)=C(Nc2ccc3cn[nH]c3c2)C(=O)c2ccccc21,98*,107*,101*,.,6,.
COc1cc(-c2c(C#N)c(N)nc3c2CCCC3)ccc1O,5,8,-4,6,-6,0
CCOC(=O)C(=Cc1cc(=O)c(OC)co1)C(=O)OCC,0,0,1,25*,0,12
O=C(Nc1nccs1)c1ccc(CSc2ccccc2)o1,.,.,-5,.,.,.
COC(=O)Cn1ncc2c3ccccc3n(C)c2c1=O,0,90*,-7,2,-2,-10
Cc1ccc(S(=O)(=O)CCC(=O)N(C)C2CCCCC2)cc1,.,.,1,.,.,.
CC1(C(=O)N2CCN(C(=O)c3ccco3)CC2)CC1(Br)Br (stereo not given),.,.,2,.,.,.
COc1ccc(/C=C2/SC(=S)N(CCC(=O)O)C2=O)cc1,-2,-2,-6,3,0,50*
CC(=O)Nc1cccc(C(=O)/C=C/c2ccc(F)cc2)c1,-7,-1,3,5,-1,-25
O=S(=O)(Nc1ccc2c(c1)nc1n2CCN(Cc2ccccc2)C1)c1ccccc1,-5,3,-1,6,0,-4
Nc1ncc(-c2nnnn2-c2ccc(Cl)cc2)c(-c2ccc(Cl)cc2)n1,28*,32*,18,16,18,17
COc1cc(C(=O)NCC(=O)N/N=C(\C)Cc2ccccc2)cc(OC)c1OC,.,.,0,.,.,.
N#CCCS(=O)(=O)c1nnnn1-c1ccccc1,25*,3,7,4,-3,9
COc1cccc(OCCNC(=O)c2cccc(OC)c2)c1,-6,1,8,2,.,45*
COc1ccc(OC)c(C(C)NC(=O)c2ccco2)c1 (stereo not given),-4,3,-2,26*,3,-11
